For assay [1], the target named is Serotonin 1 (5-HT1) receptor (Rattus norvegicus, UniProt P28564+P30940+P19327+P28565). In words: Ability to bind at 5-hydroxytryptamine 1 receptor of rat hippocampus by displacing [3H]5-HT. It counts as tissue-based. The method in brief:
(§1)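 Rat receptor radioligand displacement, five test-ligand concentrations used to calculate IC50, each assay in duplicate. Some compounds determined four times (in duplicate), with mean IC50 reported.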

Assay [2] deals with T1, Adrenergic receptor alpha-1 (Rattus norvegicus, UniProt P15823+P23944+P43140).
T1 sequence (P15823 whole entry): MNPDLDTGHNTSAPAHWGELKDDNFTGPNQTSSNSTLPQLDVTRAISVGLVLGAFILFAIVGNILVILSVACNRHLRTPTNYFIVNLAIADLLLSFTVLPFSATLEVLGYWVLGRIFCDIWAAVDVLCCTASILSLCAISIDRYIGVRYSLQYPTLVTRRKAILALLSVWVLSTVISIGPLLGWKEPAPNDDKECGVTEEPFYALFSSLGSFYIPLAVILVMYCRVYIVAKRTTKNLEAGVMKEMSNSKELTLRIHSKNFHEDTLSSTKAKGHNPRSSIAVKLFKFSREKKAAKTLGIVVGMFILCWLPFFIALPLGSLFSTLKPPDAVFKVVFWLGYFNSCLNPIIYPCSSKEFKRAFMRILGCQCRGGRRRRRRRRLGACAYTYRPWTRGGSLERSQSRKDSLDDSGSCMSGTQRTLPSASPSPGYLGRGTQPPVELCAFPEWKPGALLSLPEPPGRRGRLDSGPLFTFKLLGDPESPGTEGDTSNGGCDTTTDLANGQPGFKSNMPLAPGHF
T1 sequence (P23944 whole entry): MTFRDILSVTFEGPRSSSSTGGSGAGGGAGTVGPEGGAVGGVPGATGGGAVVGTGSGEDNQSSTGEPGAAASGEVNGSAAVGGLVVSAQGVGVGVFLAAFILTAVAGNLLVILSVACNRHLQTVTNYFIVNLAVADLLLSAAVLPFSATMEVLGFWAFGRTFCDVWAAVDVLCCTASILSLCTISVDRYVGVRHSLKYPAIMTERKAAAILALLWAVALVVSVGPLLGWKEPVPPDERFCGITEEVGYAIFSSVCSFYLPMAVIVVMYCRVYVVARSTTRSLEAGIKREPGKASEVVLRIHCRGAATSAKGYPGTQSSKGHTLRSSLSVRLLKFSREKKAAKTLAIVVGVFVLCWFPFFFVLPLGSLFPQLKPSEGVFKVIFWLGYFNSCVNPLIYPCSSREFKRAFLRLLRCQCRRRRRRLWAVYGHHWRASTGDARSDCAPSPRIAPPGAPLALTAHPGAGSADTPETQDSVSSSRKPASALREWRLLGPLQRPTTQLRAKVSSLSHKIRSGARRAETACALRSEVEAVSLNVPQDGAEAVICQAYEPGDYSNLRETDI
T1 sequence (P43140 whole entry): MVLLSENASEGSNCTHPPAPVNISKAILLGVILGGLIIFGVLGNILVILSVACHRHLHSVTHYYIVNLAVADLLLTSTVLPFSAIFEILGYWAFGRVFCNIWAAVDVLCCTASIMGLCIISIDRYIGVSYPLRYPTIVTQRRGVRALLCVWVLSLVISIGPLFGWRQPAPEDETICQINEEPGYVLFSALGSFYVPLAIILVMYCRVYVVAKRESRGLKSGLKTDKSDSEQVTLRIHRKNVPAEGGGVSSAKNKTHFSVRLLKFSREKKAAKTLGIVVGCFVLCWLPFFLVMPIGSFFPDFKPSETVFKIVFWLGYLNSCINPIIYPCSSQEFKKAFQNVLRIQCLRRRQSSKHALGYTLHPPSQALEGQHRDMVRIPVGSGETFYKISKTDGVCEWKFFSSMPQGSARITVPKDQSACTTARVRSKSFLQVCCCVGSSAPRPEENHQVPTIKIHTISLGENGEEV
In words: Ability to bind at alpha-1 adrenergic receptor by displacing [3H]WB-4101. It counts as protein assay. The essentials: as §1

For assay [3], the target named is D(2) dopamine receptor (Rattus norvegicus, UniProt P61169). In words: Ability to bind at Dopamine receptor D2 of rat corpus striatum by displacing [3H]spiperone. The essentials: as §1
The test system of assay [4] is Rattus norvegicus. In words: Spontaneous discharge activity of individual dopaminergic neurons in the ventral tegmentum neurons (A10 DA cells) when administered subcutaneously at a dose of 5.0 mg/kg/day in anesthetized male Sprague-Dawley rats; No effect at a dose of 0.1-6.3 mg/kg. It counts as functional, organism-based. The settings on record: A10DA.
Assay [5] deals with Rattus norvegicus. In words: Spontaneous discharge activity of individual noradrenergic neurons in the locus coeruleus (LC) when administered intravenously in anesthetized male Sprague-Dawley rats; (excitatory). The assay is classed as functional. Particulars: iv.
Assay [6] deals with Rattus norvegicus. Put plainly: Blockade of apomorphine-induced stereotypy in rats when administered perorally. It counts as functional. Particulars: po.
The subject of assay [7] is Rattus norvegicus. In words: Induction of catalepsy in rats when administered perorally and maximum dose examined was 4 times the ED50 value established in CAR; Inactive. The assay is classed as functional, organism-based.
Assay [8] relates to Rattus norvegicus. Put plainly: Spontaneous discharge activity of individual dopaminergic neurons in substantia nigra (A9DA cells) when administered subcutaneously at dose of 5.0 mg/kg/day in anesthetized male Sprague-Dawley rats; small increase in the number of DA cells per track. It counts as functional, organism-based.
The subject of assay [9] is Rattus norvegicus. Put plainly: Spontaneous discharge activity of individual dopaminergic neurons in the substantia nigra (A9 DA cells) when administered intravenously at a dose of 0.1-6.3 mg/kg in anesthetized male Sprague-Dawley rats; No effect at a dose of 0.1-6.3 mg/kg. The assay is classed as functional, organism-based. Particulars: A9DA.
The test system of assay [10] is Rattus norvegicus. Put plainly: Spontaneous discharge activity of individual dopaminergic neurons in the ventral tegmentum neurons (A10 DA cells) when administered intravenously at a dose of 0.1-6.3 mg/kg in anesthetized male Sprague-Dawley rats; No effect at a dose of 0.1-6.3 m g/kg. The assay is classed as functional, organism-based. Particulars: A10DA.
In assay [11] the test system is Rattus norvegicus. Put plainly: Reversal of trifluoperazine-induced catalepsy in rats when administered perorally. The assay is classed as functional. Particulars: po.
For assay [12], the system named is Rattus norvegicus. In words: Spontaneous discharge activity of individual serotonergic neurons in the dorsal raphe (DR) nucleus when administered intravenously in anesthetized male Sprague-Dawley rats; (Inhibitory). The assay is classed as functional. The settings on record: iv.
Assay [13] concerns Rattus norvegicus. In words: Conditioned avoidance response (CAR) when administered perorally. The assay is classed as functional. Particulars: po.
Assay [14] has as its system Rattus norvegicus. In words: Blockade of Sidman-avoidance activity in rats when administered perorally. The assay is classed as functional. The method in brief: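 Rats trained in once-daily Sidman sessions until stable; non-learners after 3 days replaced. Twelve rats dosed 30 min before session. Each rat compared with mean of its previous three drug-free days by paired t test. Testing continued to minimally effective dose; maximum usually 100 mg/kg. MED is mean over 12 animals.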

The target of assay [15] is Serotonin 2 (5-HT2) receptor (Rattus norvegicus, UniProt P30994+P08909+P14842). In words: Ability to bind at serotonin 5-hydroxytryptamine 2 receptors of rat cortex by displacing [3H]spiperone.
The test system of assay [16] is Mus musculus. Put plainly: Blockade of apomorphine-induced climbing in mice when administered perorally. The assay is classed as functional. The essentials:
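Male mice habituated 30 min in individual cages, then dosed orally (distilled H2O or 0.5% Methocel suspension, 10 mL/kg) or vehicle. Apomorphine 1.5 mg/kg sc given 30 min later. Climbing scored at 10, 20, 30 min post-apomorphine. At least five animals per dose, maximum 100 mg/kg.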

In assay [17] the test system is Rattus norvegicus. In words: spontaneous discharge activity of individual noradrenergic neurons in the locus coeruleus (LC) when administered intravenously in anesthetized male Sprague-Dawley rats; (excitatory). The assay is classed as functional. The settings on record: iv.
In assay [18] the test system is Rattus norvegicus. In words: Spontaneous discharge activity of individual dopaminergic neurons in the substantia nigra (A9 DA cells) when administered intravenously at a dose of 0.1-6.3 mg/kg in anesthetized male Sprague-Dawley rats; (excitatory). It counts as functional. Particulars: A9DA, iv.
Assay [19] concerns Rattus norvegicus. In words: Spontaneous discharge activity of individual dopaminergic neurons in the ventral tegmentum neurons (A10 DA cells) when administered intravenously at a dose of 0.1-6.3 mg/kg in anesthetized male Sprague-Dawley rats; (excitatory). The assay is classed as functional. Particulars: A10DA, iv.
In assay [20] the test system is Rattus norvegicus. Put plainly: Spontaneous discharge activity of individual serotonergic neurons in the dorsal raphe (DR) nucleus when administered intravenously in anesthetized male Sprague-Dawley rats; (inhibitory). It counts as functional. The settings on record: iv.

SMILES strings stand for the structures. Activity calls are given as the source filed them. The rule behind the calls is not given here. Some results are limits rather than exact numbers.

D(2) dopamine receptor, sequence (P61169 whole entry): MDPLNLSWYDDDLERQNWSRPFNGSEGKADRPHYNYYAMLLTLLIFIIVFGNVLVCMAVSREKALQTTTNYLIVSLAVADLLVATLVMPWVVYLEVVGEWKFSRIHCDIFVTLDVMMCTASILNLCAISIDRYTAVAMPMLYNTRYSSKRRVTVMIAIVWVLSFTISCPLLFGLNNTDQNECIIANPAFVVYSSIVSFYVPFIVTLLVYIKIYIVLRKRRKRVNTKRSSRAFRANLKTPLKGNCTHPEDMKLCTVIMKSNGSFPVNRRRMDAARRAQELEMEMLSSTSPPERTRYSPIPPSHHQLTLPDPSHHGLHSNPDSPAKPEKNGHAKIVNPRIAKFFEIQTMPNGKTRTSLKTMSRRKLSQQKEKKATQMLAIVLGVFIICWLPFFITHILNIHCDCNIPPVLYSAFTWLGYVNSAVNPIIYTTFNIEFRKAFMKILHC

For `O=C1COCC(=O)N1CCCCN1CCN(c2nccc3occc23)CC1`, the IC50 (usually the concentration at which inhibition is half-maximal) was 33.5 nM in assay [1], 40.9 nM in assay [2], above 1000 nM in assay [3] and 55.2 nM in assay [15]. Moreover, the ED25 result in assay [4], in assay [8], in [9] and in [10] was “inactive” each time. Also, in assay [5], the ED25 was found to be 0.017 mg/kg. Further, the ED50 (commonly the dose that gives a 50% effect, or the effect in half of the subjects) was found to be 34 mg/kg in assay [6], 2.2 mg/kg in assay [11], 0.01 mg/kg in [12] and 11.2 mg/kg in assay [13]. Besides, the ED50 entry in assay [7] was “inactive”. In assay [14] (po), this compound gave an MED of 25 mg/kg.

As to `CC1(C)CC(=O)N(CCCCN2CCN(c3nccc4sccc34)CC2)C(=O)C1.Cl`, the IC50 turned out to be 5.7 nM in [1], 18.8 nM in assay [2], 115 nM in [3] and 3 nM in [15]. In addition, the MED50 in [16] was determined as 10 mg/kg; in [14] it was 50 mg/kg. The values for the ED25 in assay [17], in assay [18] and in assay [19] were 0.06 mg/kg, 0.086 mg/kg and 0.05 mg/kg, respectively. In addition, the ED50 amounted to 39.7 mg/kg in [6], 0.042 mg/kg in [20] and 6 mg/kg in assay [13]. Moreover, the ED50 result in assay [7] is “inactive”.
